Bioassay records: PubChem, several laboratories
MT1-MMP txn act: activates MT1-MMP transcription. hit rate 0.16% among 86,000. HT1080 MT1-MMP promoter luciferase reporter, luminescence, overnight; active compounds read high. activation factor at 10 µM;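 active = activation factor of at least 2 for MT1-MMP transcription at 10 µM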
JNK3 blocker: inhibitors of human JNK3 kinase. AID 746. hit rate 0.61% among 60,000. purified JNK3 kinase activity, HTS. inhibition, % at 8 µM; in the data active = inhibition above about 17%;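 also: 0% = DMSO and 100% = reference inhibitor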
RORA act: activates the human nuclear receptor RORA. CHO-K1 Gal4-RORA LBD luciferase reporter, luminescence; percent increase over mock-subtracted basal signal. activation, % at 10 µM. hit rate 1.5% among 65,000;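 active = activation above the mean of all tested compounds plus 3 SD, cut at about 49% in these data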;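 also: 0% = DMSO-treated RORA cells and 100% = added signal equal to DMSO minus mock-transfected cells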
Target sequence (P35398 whole entry, looked up, the tested form may be a part): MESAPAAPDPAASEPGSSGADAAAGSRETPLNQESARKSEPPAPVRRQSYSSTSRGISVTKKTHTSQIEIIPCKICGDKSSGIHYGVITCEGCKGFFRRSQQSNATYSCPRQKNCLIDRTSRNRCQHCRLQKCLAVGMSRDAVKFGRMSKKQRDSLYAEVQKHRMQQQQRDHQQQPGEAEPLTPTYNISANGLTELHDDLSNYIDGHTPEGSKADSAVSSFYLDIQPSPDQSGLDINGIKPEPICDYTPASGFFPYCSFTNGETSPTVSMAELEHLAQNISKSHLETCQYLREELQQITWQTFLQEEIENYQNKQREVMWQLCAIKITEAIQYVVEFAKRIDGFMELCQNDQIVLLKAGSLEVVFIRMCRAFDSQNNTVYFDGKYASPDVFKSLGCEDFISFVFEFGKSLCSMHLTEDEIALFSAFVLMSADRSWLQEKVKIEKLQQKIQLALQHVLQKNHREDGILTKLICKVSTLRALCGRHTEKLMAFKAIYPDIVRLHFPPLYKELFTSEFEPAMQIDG
SF-1 act: activates the human nuclear receptor SF-1; CHO-K1 Gal4-SF-1 LBD luciferase reporter; % increase over DMSO SF-1-specific signal; activation, % at 10 µM; hit rate 1.9% among 65,000; AID 522;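 active = activation above the mean activation of all tested compounds plus 3 SD, cut at about 50% in these data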
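Compound – one dose, 10 µM compound, 1% DMSO · Test system – transient Gal4-SF-1 LBD reporter, CHO-K1 · Input – 4,000 cells in each well · Read-out basis – percent activation relative to DMSO median and mock-transfected background · Replicates – single measurement per compound · Technique – steady-glow luciferase luminescence, read after 15 min reagent incubation · Timing – 20 h compound treatment, 37 °C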
An asterisk follows results filed as active; · = no result given. This is a sample that favours compounds with a hit; in the whole collection about 2.3% have one here.

SMILES | MT1-MMP txn act | JNK3 blocker | RORA act | SF-1 act
Oc1ccccc1C1=Nc2nc3ccccc3n2C(c2ccccc2)C1 (stereo not drawn) | 1.3 | 5.4 | 80.8* | 42.0
COC(=O)c1ccccc1NC(=O)CSc1nnnn1C1CCCCC1 | 1.2 | 6.4 | -3.3 | 0.8
Cn1ccnc1SCC(=O)Nc1ccc(Oc2ccccc2)cc1 | 1.3 | 5.0 | 60.2* | 33.4
Cc1cnc(NC(=O)COc2ccccc2)s1 | 1.1 | -1.0 | 54.4* | 82.0*
Cc1ccc(-n2ncc3c(N4CCCC4)ncnc32)c(C)c1 | 1.7 | -10.1 | 29.2 | 66.0*
O=c1[nH]c2ccccc2n1CCCN1CCN(C(c2ccccc2)c2ccccc2)CC1 | 1 | 6.8 | 7.2 | -0.3
O=C(c1cc(C2CC2)on1)N1CCN(c2ccc(F)cc2)CC1 | 1.1 | -0.8 | -13.5 | 3.4
COC(=O)C1=C(CSCc2ccco2)NC(=O)NC1c1cc(C)ccc1C (stereo not drawn) | 1 | -6.1 | -2.3 | 19.4
c1ccc(-c2nnc(-c3cccc(-c4nnc(-c5ccccc5)o4)c3)o2)cc1 | 1.1 | 0.7 | 17.6 | -8.6
O=C(OCc1nc2ccccc2s1)C1CCN(S(=O)(=O)c2cccs2)CC1 | 1.8 | 2.6 | 13.6 | 34.7
Fc1cc(F)c2nc(N3CCCCC3)sc2c1 | 1.7 | 0.4 | 32.1 | 65.2*
Cc1nnc(NC(=O)C2COc3ccccc3O2)s1 (stereo not drawn) | 1.6 | 6.8 | 17.7 | 51.5*
COc1ccc(-c2nc(-c3ccc(NC(=O)c4ccc(Br)o4)cc3)no2)cc1OC | 1.6 | -6.8 | -8.3 | 30.6
CC(C)(C)c1ccc(OCCn2ccccc2=O)cc1 | 1.9 | -1.5 | 39.3 | 67.1*
COC(=O)[C@@H]1C[C@H]1[C@@H](NC(=O)c1cc(C)nn1C)c1ccccc1 | 1.2 | · | · | ·
COC(=O)[C@@]1(Cc2ccc(F)cc2)[C@H]2c3cc(C(=O)N4CCCC4)n(Cc4cc(F)cc5c4OCOC5)c3C[C@H]2CN1C(=O)c1ccccc1 | 1.1 | · | · | ·
O=C(Oc1ccccc1N1C(=O)CCC1=O)c1ccco1 | 1.1 | 4.8 | 4.4 | -2.4
CCCCN(CC)S(=O)(=O)N1CCC(C(=O)NCc2ccc(F)cc2)CC1 | 1.1 | -9.5 | -9.0 | 2.3
COCC(C)NC(=O)c1cc(-c2cccc(OC)c2)on1 (stereo not drawn) | 1.5 | 5.5 | 34.1 | 70.8*
O=C(c1ccc(-c2ccccc2)cc1)N1CCC(C(=O)N2CCCC2)CC1 | 1.2 | -1.5 | -6.6 | -2.6
Cc1nn(-c2ccccc2)c2sc(C(=O)N3CCOCC3)cc12 | 1.9 | 2.6 | 57.8* | 94.2*
COc1cc(NC(=O)c2csc3c2CCCC3)ncn1 | 1.5 | 1.1 | 56.5* | 14.3
CCN1CCN(c2ncnc3c2cnn3-c2ccccc2)CC1 | 1.4 | 0.2 | 46.2 | 56.5*
CCCC[C@@H]1C[C@H]1C(NC(=O)c1cccs1)c1ccc(C(F)(F)F)cc1 (stereo partly drawn) | 1.2 | · | · | ·
CN1CCN(S(=O)(=O)c2ccc(Br)s2)CC1 | 1.3 | -7.5 | 62.7* | -24.0
SMILES | MT1-MMP txn act | JNK3 blocker | RORA act | SF-1 act
CCC(=O)Nc1ccc(NC(=O)c2ccco2)c(OC)c1 | 1.4 | 6.6 | 45.0 | 12.4
CCC(c1nnc(SCc2nc3ccccc3s2)n1Cc1ccccc1)N(C)C (stereo not drawn) | 1.7 | -1.2 | 48.0 | 60.7*
CCOc1ccc(-c2nc(C#N)c(NC3CC3)o2)cc1 | 1.2 | 7.7 | 62.8* | 8.7
Cc1ccc(C(=O)Nc2sc3c(c2C#N)CCCCC3)cc1C | 2.3* | · | · | ·
COc1cccc(OCc2nc3ncc(Br)cc3[nH]2)c1 | 1.4 | 12.0 | 60.4* | 76.1*
CCN(CC)CCC(=O)Nc1ccc2c(c1)N(C(=O)CN(CC)CC)c1ccccc1CC2 | 1.6 | · | · | ·
S=c1[nH]nc(-c2cccc(Br)c2)o1 | 1.1 | 19.4* | -11.6 | 7.0
COc1ccc(OCC(O)COc2ccc(C(=O)O)cc2)cc1 (stereo not drawn) | 1 | 5.5 | 16.9 | 11.2
Cc1ccc2c(C)nc(NC3=NCN(Cc4ccccc4)CN3)nc2c1 | 1.1 | 40.4* | 2.6 | -4.7
COc1ccc(S(=O)(=O)N(CCc2ccccc2)CC(=O)O)cc1 | 1.2 | · | · | ·
CNc1nc(NC)nc(-n2c(C(F)(F)F)nc3ccccc32)n1 | 1.1 | 6.6 | -2.4 | -5.8
CCc1ccc2c(COC(=O)c3n[nH]c4ccccc34)cc(=O)oc2c1 | 1.5 | 20.8* | 28.1 | 58.3*
CCOC(=O)C1CCN(S(=O)(=O)C(F)(F)c2nc3ccccc3s2)CC1 | 1.4 | · | 71.0* | 32.0
O=C(O)C1C2C=CC(C2)C1C(=O)NCCc1ccccc1 (stereo not drawn) | 1.2 | -0.6 | -9.3 | -11.8
N#Cc1cn(-c2ccccc2)nc1-c1ccc2c(c1)OCCO2 | 1.5 | 3.3 | 61.7* | 55.4*
CCOc1ccc(-c2noc(-c3ccncc3)n2)cc1OCC | 1.1 | -0.6 | -9.6 | 17.6
COc1ccc2c(c1)Cc1sc(NC(C)=O)nc1-2 | 1.4 | -11.2 | 42.1 | 76.8*
CC(=O)Nc1cnc(NC(=O)c2cccc(F)c2)cc1C | 1.6 | · | 21.6 | 76.2*
COc1cccc(-c2nnc3n2N=C(c2cc(OC)ccc2OC)CS3)c1 | 1.1 | · | -6.5 | 2.0
c1ccc(-c2cc(N3CCCCCC3)n[nH]2)cc1 | 1.6 | -10.0 | 69.9* | 41.6
COc1ccccc1-c1nc(-c2ccncc2)no1 | 1 | -3.5 | 58.2* | 9.6
COc1ccc(-n2nnnc2SCc2nc3ccccc3s2)cc1 | 1.6 | · | · | ·
O=C(NCCN1CCOCC1)c1noc2c1CCc1ccccc1-2 | 1.7 | 0.0 | 76.9* | 40.7
CCOC(=O)N1CCC(NC(=O)c2ccc(CS(=O)(=O)c3ccccc3C)o2)CC1 | 0.9 | -0.4 | 12.5 | -0.1
O=C(NC1CCCC1)c1cccnc1N1CCCCCC1 | 1.2 | 33.7* | -31.7 | -3.0
SMILES | MT1-MMP txn act | JNK3 blocker | RORA act | SF-1 act
CCOC(=O)N1CCC(NC(=O)CC(NS(=O)(=O)c2ccc(Cl)cc2)c2ccco2)CC1 (stereo not drawn) | 1.4 | 2.1 | -6.6 | 8.0
O=C(NCCc1c[nH]c2ccccc12)[C@H]1C[C@@H]1[C@H](NP(=O)(c1ccccc1)c1ccccc1)c1ccccc1 | 1 | · | · | ·
COC(=O)c1cc2c(C)nn(-c3ccccc3)c2s1 | 1.1 | -5.8 | 0.9 | 22.1
C[C@@H](C(=O)Nc1ccc2ccccc2c1)[C@@H]1C[C@@]1(C)[C@@H](NS(=O)(=O)c1ccc(-c2ccccc2)cc1)c1ccccc1 | 1.2 | · | · | ·
COc1nc(C)ccc1-c1noc(-c2ccco2)n1 | · | 2.8 | 66.9* | 16.8
Cc1nc2nc(-c3ccccc3)nn2c(C)c1Cl | 2.2* | -5.5 | 77.0* | 102.6*
CC(C)CCN1CC(O)=C(c2nc3ccccc3[nH]2)C1=N | 1.2 | · | · | ·
c1ccc(-c2cc(N3CCCCC3)ncn2)cc1 | 1.5 | 6.8 | 33.9 | 55.6*
O=C(NCc1ccccc1)c1c[nH]c2cc3c(cc2c1=O)OCCO3 | 2.2* | · | · | ·
CCCn1nnc(NC(=O)c2cccc(OCC(C)C)c2)n1 | 1.3 | · | 12.0 | 4.2
Cc1cc(C(=O)Nc2sc3c(c2C#N)CCC(C)C3)no1 (stereo not drawn) | 0.8 | -2.5 | 53.0* | 96.8*
CCOc1ccc(NC(=O)CSc2nccn2C)cc1 | 1.5 | · | 17.2 | 34.7
Cc1ccc(-c2nc(CS(=O)CC(=O)NCCC(C)C)c(C)o2)cc1 (stereo not drawn) | 1.1 | -0.2 | 22.7 | 14.2
CC(C)CC(NC(=O)C1CCCCC1)C(=O)N1CCN(c2ccccn2)CC1 (stereo not drawn) | 1.2 | · | · | ·
